Activity calls are given as the source filed them.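 How the source made its calls, unless noted: active means viability at or under a set limit in both replicates, limit being median viability minus 3 SD (cut at about 48% in these data, passing the limit was not always enough); inconclusive means at or under the limit in just one replicate; inactive means at or above the limit in both replicates.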
Legend:
[1] = Her2 expression decrease, cell viability multiplex – SKBR3 breast tumor cells, AlphaScreen, ATP viability, primary screen (AID 461;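 active means Her2 level under about 52% in both replicate screens, with viability over 70% of control, limit read from the data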;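 on Her2 level: lower value means less Her2 protein in the cells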;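 on viability: percent of carrier control wells set as 100% viability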); settings: SKBR3 Her2 protein level, 18-24 h, measured here: SKBR3 viability, ATP luminescence, at 10 µM
[2] = target: Receptor tyrosine-protein kinase erbB-2 (Homo sapiens) (UniProt P04626); experiment: as above; settings: 18-24 h, at 10 µM, stronger effect = lower value
[3] = reduced viability of SK-BR-3 breast cancer cells – cell-based, 24 h, human, pilot screen (AID 572;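 active means viability at or below 10% of carrier control in both of two separate runs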;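 further: compound exposure lasted between 18 and 24 h rather than exactly 24 h; 100% = carrier-treated control wells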); settings: SK-BR-3 viability, CellTiter-Glo luminescence, at 10 µM, stronger effect = lower value
[4] = HUVEC growth inhibition – cell-based, human, primary screen (AID 575;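 active means viability at or below 30% in both replicate assays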;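 further: 100% = median of untreated cell wells with 0.1% DMSO on each plate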); settings: HUVEC proliferation, CellTiter-Glo luminescence, 72 h; at 10 µM; stronger effect = lower value
Summary of the method: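 Material: primary human umbilical vein endothelial cells / Schedule: 72 h exposure, 37 °C, 5% CO2, 30 min RT equilibration / Signal: ATP-based CellTiter-Glo luminescent read / Read-out basis: percent of median DMSO-control luminescence / Control set: 32 DMSO-only cell-control wells (high), 32 MePR drug-control wells (low) per plate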

[5] = H69AR cell proliferation blockers – human, duplicate replicates, primary screen (AID 580); settings: H69AR lung tumor cells viability, ATP luminescence, 72 h; at 10 µM; stronger effect = lower value;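 further: 100% = mean luminescence of untreated wells and 0% = no signal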
[6] = MRP1 drug-resistance reversers in H69AR cells – cell-based, doxorubicin co-treatment, pilot screen (AID 601;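 active means viability loss from added drug above about 55%, and viability with drug at most 40%, in both replicates, limit read from the data, passing the limit was not always enough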); settings: CellTiter-Glo, 72 h, at 10 µM; for differential viability (reversal): stronger effect = higher value
[7] = yeast transport mutant growth inhibition pilot in 384-well plates, post-Golgi transport modulator project (AID 636; in the data active means inhibition above about 31%); settings: absorbance 615 nm, about 18 h, stronger effect = higher value
[8] = growth suppression of yeast trafficking mutant, preliminary HTS, modulators of trafficking downstream of Golgi apparatus project, 1536-format plate, OD 615 nm (AID 637; in the data active means inhibition above about 30%); settings: yeast transport mutant growth, absorbance 615 nm, 18 h; stronger effect = higher value
[9] = H69AR cells + 2 uM doxorubicin, measured here: viability with 2 uM doxorubicin, stronger effect = lower value
[10] = H69AR cells, compound alone cytotoxicity

Chain of Receptor tyrosine-protein kinase erbB-2 (Homo sapiens) (P04626 whole entry, looked up): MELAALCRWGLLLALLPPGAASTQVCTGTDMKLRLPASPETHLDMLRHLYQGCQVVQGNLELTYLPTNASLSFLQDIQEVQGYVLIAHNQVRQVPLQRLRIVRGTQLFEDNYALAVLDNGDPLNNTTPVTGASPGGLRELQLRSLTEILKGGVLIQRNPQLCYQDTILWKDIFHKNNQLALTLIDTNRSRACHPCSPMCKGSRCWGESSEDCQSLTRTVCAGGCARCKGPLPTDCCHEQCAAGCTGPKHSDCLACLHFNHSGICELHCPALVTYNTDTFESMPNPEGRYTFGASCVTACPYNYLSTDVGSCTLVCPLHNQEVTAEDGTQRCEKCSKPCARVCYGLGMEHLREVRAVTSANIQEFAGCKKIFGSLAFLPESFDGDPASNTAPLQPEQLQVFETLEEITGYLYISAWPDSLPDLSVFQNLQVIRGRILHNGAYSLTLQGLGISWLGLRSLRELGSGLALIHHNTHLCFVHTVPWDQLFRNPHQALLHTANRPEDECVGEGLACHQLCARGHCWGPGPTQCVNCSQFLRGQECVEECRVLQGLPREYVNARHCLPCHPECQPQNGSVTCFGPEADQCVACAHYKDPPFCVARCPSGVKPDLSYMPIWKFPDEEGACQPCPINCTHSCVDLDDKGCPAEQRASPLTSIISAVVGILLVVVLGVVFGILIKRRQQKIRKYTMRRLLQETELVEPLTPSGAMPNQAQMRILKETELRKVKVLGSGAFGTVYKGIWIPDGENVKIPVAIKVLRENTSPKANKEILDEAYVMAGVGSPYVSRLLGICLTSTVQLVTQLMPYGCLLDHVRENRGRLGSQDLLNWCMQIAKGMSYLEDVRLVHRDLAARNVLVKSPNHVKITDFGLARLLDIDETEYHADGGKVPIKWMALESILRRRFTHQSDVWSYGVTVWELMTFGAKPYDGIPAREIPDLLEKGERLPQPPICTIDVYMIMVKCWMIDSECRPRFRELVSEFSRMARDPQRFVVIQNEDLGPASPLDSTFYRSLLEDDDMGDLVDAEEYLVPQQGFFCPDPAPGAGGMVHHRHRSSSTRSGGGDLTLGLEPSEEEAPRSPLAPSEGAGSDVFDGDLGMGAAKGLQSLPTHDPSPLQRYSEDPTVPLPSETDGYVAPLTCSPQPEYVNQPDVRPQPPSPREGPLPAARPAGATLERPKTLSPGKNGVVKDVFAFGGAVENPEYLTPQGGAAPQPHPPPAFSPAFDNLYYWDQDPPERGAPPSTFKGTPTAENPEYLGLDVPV

With `CCc1cccc(NC(=O)C2CCCN(S(=O)(=O)c3c(C)[nH]c(=O)[nH]c3=O)C2)c1` (stereo not given) the viability [1] was 89.5%, the Her2 level [2] was 82% (inactive) and the viability [3] was 89.5% (inactive). For the same compound, the viability [4] was 97% (inactive), the viability [5] was 95% (inactive) and the differential viability (reversal) ([6]; H69AR cells + 2 uM doxorubicin) was 6.79% (inactive). For the same compound, the viability [6, 9] was 88.2%, the viability [6, 10] was 95% and the inhibition [7] was -2.89% (inactive). For the same compound, the inhibition [8] was -3.83% (inactive).

With `Cc1cc(C)cc(N2CCCn3c2nc2c3c(=O)n(CCN3CCOCC3)c(=O)n2C)c1` the viability [1] was 101%, the Her2 level [2] was 81% (inactive) and the viability [3] was 101% (inactive). For the same compound, the viability [4] was 97.2% (inactive), the viability [5] was 83.3% (inactive) and the differential viability (reversal) ([6]; H69AR cells + 2 uM doxorubicin) was -0.035% (inactive). For the same compound, the viability [6, 9] was 83.3%, the viability [6, 10] was 83.3% and the inhibition [7] was -7.2% (inactive). For the same compound, the inhibition [8] was -3.44% (inactive).

For `Cc1ccc(NC(=O)Cn2cccc2)cc1Cl`, the viability [1] was 94%, the Her2 level [2] was 85% (inactive) and the viability [3] was 94% (inactive). For the same compound, the viability [4] was 98.5% (inactive), the viability [5] was 96.3% (inactive) and the differential viability (reversal) ([6]; H69AR cells + 2 uM doxorubicin) was 17.9% (inactive). For the same compound, the viability [6, 9] was 78.5%, the viability [6, 10] was 96.3% and the inhibition [7] was -5.95% (inactive). For the same compound, the inhibition [8] was -3.67% (inactive).

With `O=c1cc(CSc2ccccn2)c2ccccc2[nH]1` the viability [1] was 91.5%, the Her2 level [2] was 76% (inactive) and the viability [3] was 91.5% (inactive). The viability [4] was 85.2% (inactive), the viability [5] was 93.1% (inactive) and the differential viability (reversal) ([6]; H69AR cells + 2 uM doxorubicin) was 8.09% (inactive). The viability [6, 9] was 85.1%, the viability [6, 10] was 93.1% and the inhibition [7] was -4.46% (inactive). For the same compound, the inhibition [8] was 4.13% (inactive).

In the case of `Cc1cc(C(=O)NCCCc2ccccc2)no1`, the viability [1] is reported as 100%, the Her2 level [2] is reported as 86% (inactive) and the viability [3] is reported as 100% (inactive). The viability [4] was 91.4% (inactive), the viability [5] was 107% (inactive) and the differential viability (reversal) ([6]; H69AR cells + 2 uM doxorubicin) was 18.6% (inactive). For the same compound, the viability [6, 9] was 88.7%, the viability [6, 10] was 107% and the inhibition [7] was -5% (inactive). The inhibition [8] was -2.83% (inactive).

In the case of `COc1cccc(-c2csc3nnc(SCC(=O)c4ccc(NC(C)=O)cc4)n23)c1`, the viability [1] is reported as 108%, the Her2 level [2] is reported as 106% (inactive) and the viability [3] is reported as 108% (inactive). The viability [4] was 92% (inactive), the viability [5] was 90% (inactive) and the differential viability (reversal) ([6]; H69AR cells + 2 uM doxorubicin) was -9.79% (inactive). The viability [6, 9] was 99.8%, the viability [6, 10] was 90% and the inhibition [7] was -4.42% (inactive). For the same compound, the inhibition [8] was -0.66% (inactive).

In the case of `Cc1nc(-c2cccc(N)c2)cs1`, the viability [1] is reported as 103%, the Her2 level [2] is reported as 94.5% (inactive) and the viability [3] is reported as 103% (inactive). For the same compound, the viability [4] was 84.3% (inactive), the viability [5] was 103% (inactive) and the differential viability (reversal) ([6]; H69AR cells + 2 uM doxorubicin) was 6.14% (inactive). The viability [6, 9] was 96.8%, the viability [6, 10] was 103% and the inhibition [7] was -1.33% (inactive). For the same compound, the inhibition [8] was -2.3% (inactive).

In the case of `CCOC(=O)c1cccc(NC(=O)CSc2nnc(-c3ccoc3C)n2CCOC)c1`, the viability [1] is reported as 102%, the Her2 level [2] is reported as 92% (inactive) and the viability [3] is reported as 102% (inactive). The viability [4] was 91.6% (inactive), the viability [5] was 89.7% (inactive) and the differential viability (reversal) ([6]; H69AR cells + 2 uM doxorubicin) was -2.74% (inactive). The viability [6, 9] was 92.4%, the viability [6, 10] was 89.7% and the inhibition [7] was -1.45% (inactive). For the same compound, the inhibition [8] was 0.81% (inactive).

In the case of `CCOC(=O)c1cc2sccc2n1Cc1ccccc1`, the viability [1] is reported as 100%, the Her2 level [2] is reported as 116% (inactive) and the viability [3] is reported as 100% (inactive). For the same compound, the viability [4] was 97.9% (inactive), the viability [5] was 96% (inactive) and the differential viability (reversal) ([6]; H69AR cells + 2 uM doxorubicin) was 15.4% (inactive). For the same compound, the viability [6, 9] was 80.7%, the viability [6, 10] was 96% and the inhibition [7] was -2.8% (inactive). For the same compound, the inhibition [8] was 1.8% (inactive).

In the case of `O=c1c2nnn(Cc3ccc(Cl)cc3)c2ncn1Cc1ccc(F)cc1`, the viability [1] is reported as 124%, the Her2 level [2] is reported as 89.5% (inactive) and the viability [3] is reported as 124% (inactive). For the same compound, the viability [4] was 65.6% (inactive), the viability [5] was 94.6% (inactive) and the differential viability (reversal) ([6]; H69AR cells + 2 uM doxorubicin) was 7.53% (inactive). For the same compound, the viability [6, 9] was 87.1%, the viability [6, 10] was 94.6% and the inhibition [7] was -9.86% (inactive). The inhibition [8] was 1.75% (inactive).

For `COc1cccc(CN(C)CC(=O)NC(=O)NCc2ccco2)c1`, the viability [1] was 106%, the Her2 level [2] was 100% (inactive) and the viability [3] was 106% (inactive). The viability [4] was 92.7% (inactive), the viability [5] was 84.7% (inactive) and the differential viability (reversal) ([6]; H69AR cells + 2 uM doxorubicin) was 5.36% (inactive). The viability [6, 9] was 79.4%, the viability [6, 10] was 84.7% and the inhibition [7] was 0.92% (inactive). For the same compound, the inhibition [8] was 21.4% (inactive).

In the case of `CS(=O)(=O)c1ccc2nc(NC(=O)c3cccs3)sc2c1`, the viability [1] is reported as 99%, the Her2 level [2] is reported as 74.5% (inactive) and the viability [3] is reported as 99% (inactive). The viability [4] was 64% (inactive), the viability [5] was 45% (active) and the differential viability (reversal) ([6]; H69AR cells + 2 uM doxorubicin) was -6.37% (inactive). The viability [6, 9] was 51.4%, the viability [6, 10] was 45% and the inhibition [7] was -6.76% (inactive). For the same compound, the inhibition [8] was 2.95% (inactive).

With `CCOCC(=O)Nc1sc2c(c1C(=O)OCC)CCCC2` the viability [1] was 89%, the Her2 level [2] was 89.5% (inactive) and the viability [3] was 89% (inactive). For the same compound, the viability [4] was 54% (inactive), the viability [5] was 90.5% (inactive) and the differential viability (reversal) ([6]; H69AR cells + 2 uM doxorubicin) was -4.83% (inactive). The viability [6, 9] was 95.3%, the viability [6, 10] was 90.5% and the inhibition [7] was 0.13% (inactive). For the same compound, the inhibition [8] was 1.64% (inactive).

With `CCn1c(C)nc2cc(C(=O)OCCC(F)(F)F)ccc21` the viability [1] was 100%, the Her2 level [2] was 112% (inactive) and the viability [3] was 100% (inactive). The viability [4] was 108% (inactive), the viability [5] was 89.8% (inactive) and the differential viability (reversal) ([6]; H69AR cells + 2 uM doxorubicin) was -3.94% (inactive). For the same compound, the viability [6, 9] was 93.7%, the viability [6, 10] was 89.8% and the inhibition [7] was -2.44% (inactive). For the same compound, the inhibition [8] was 7.67% (inactive).
